Tested on: MS2 coat protein
Test: apparent Kd, MS2 coat protein; higher = weaker binding; RNA-MaP array; FMN 200 µM where present
Procedure, shortened: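 In 100 mM Tris-HCl pH 7.5, 80 mM KCl, 4 mM MgCl2, BSA, DTT, yeast tRNA and Tween-20, SNAP-549-labelled MS2 coat protein was titrated from 0.7 or 1.5 nM, doubling to 3 µM, over designs transcribed by stalled E. coli RNA polymerase on Illumina sequencing-chip clusters. This was done first without ligand, then with ligand held constant. After green signal was normalised to red-channel RNA signal and control-cluster median Fmax, the apparent Kd was taken as the median of filtered per-cluster binding-curve fits.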

[1] = designed as: OFF switch for flavin mononucleotide, no ligand
[2] = ligand present: flavin mononucleotide, designed as: OFF switch for flavin mononucleotide
[3] = designed as: ON switch for flavin mononucleotide, no ligand
[4] = ligand present: flavin mononucleotide, designed as: ON switch for flavin mononucleotide

Row | Sequence | apparent Kd [1] | apparent Kd [2] | apparent Kd [3] | apparent Kd [4]
1 | UACUACGCAGGAUAUACAUGAGGAUCACCCAUGUGUCUGCGAUAGGCACGUGAUAUCCGUAGAAGGGUGUAGAU | 30.4 nM | 79.5 nM |  | 
2 | UCGGCGCGAGGAUAUACGUUUGCGCGUUUUCGUUUGCGCGUACAUGAGGAUCACCCAUGUAGAAGGCGCGCCGC | 15.1 nM | 29.9 nM |  | 
3 | GUUGCUUUCCGAGGAUAUUCAGGGCGUGGAUAUACAUGAGGAUCACCCAUGUGGCGGAAGCCUAGGGAGAAGGCGGGCUGCUUC |  |  | 41.1 nM | 20.5 nM
4 | AAAAAACAAGGAUAUACGUAUGAGGAUUGUCUUAAUUUUUGACAUGAGGAUCACCCAUGUAGAAGGUGUUAAAA | 120 nM | 126 nM |  | 
5 | AAAGUGCAAGGAUAUAUAUGAAAAGUUACGAAAGUAACAAAACAUGAGGAUCACCCAUGUAGAAGGUGCACAAA | 27.8 nM | 24.4 nM |  | 
6 | UUACUCAUGUAAGGAUAUGCAGCCGUUUCGGCUGCAGAAGGUACUAUAAUACAUGAGGAUCACCCAUGUCUUUUUAAUUUAGAU |  |  | 195 nM | 77 nM
7 | UAUAUAUAGUAAGGAUAUGUAAUUAUUUUAUAGACAGAAGGUACUGACAUGAGGAUCACCCAUGUUUUAGUGUGGGCAUGUAGA | 85.2 nM | 130 nM |  | 
8 | UCACGGUAUGUAGGAUAUGCAUAGCAUUGCUAUGCAGAAGGACAUGAGGAUCACCCAUGUAUGUAUUCCAUACAAAUCCCGUGU | 5.68 nM | 5.58 nM |  | 
9 | GUUAGUUAAGGAUAUACAGGGAGCUGCGGCGUCUCGCCGCAACAUGAGGAUCACCCAUGUAGAAGGUGGCCAUU | 548 nM | 586 nM |  | 
10 | GGACAGUGUCGUUAUCCGUAGCGAACAUGAGGAUCACCCAUGUAGGAUAUGUUAUUAAACUAAUAACAGAAGGACGUUGGUCUC | 24.8 nM | 125 nM |  | 
11 | GCCGUGUUAGGAUAUUAAAGACCUGCGCCAAACGCAGGAAGUAAGAAGGAACAUGAGGAUCACCCAUGUGUCCG | 17.2 nM | 14.5 nM |  | 
12 | GUAGAGUAGUGAGGAUAUACGAGAUCGAUAGAUCGGCGAUCCAUUAAUACAUGAGGAUCACCCAUGUAGAAGGCACUUCUCUAC | 6.31 nM | 76.7 nM |  | 
13 | GGUGGACAUGAGGAUCACCCAUGUGAGGAUAUCGGCUGGCUAGUGGCGGCUGGCUUCUCGAGAAGGCGCAUAGU | 49.7 nM | 72.5 nM |  | 
14 | UGAUCGAGAGAUCUUAGAUUCUGGUAGGAUAUACAUUAUGUUUGAUAUACAUGAGGAUCACCCAUGUAGAAGGACUAGAGUCUA | 7.34 nM | 15.9 nM |  | 
15 | CCACGACCGGAGAAGGCAGUUUGUGGGCCUGUUCCUGUCGGAUACAUGAGGAUCACCCAUGUACCUGAGGAUAUCUGGUCGCAG | 5.52 nM | 6.07 nM |  | 
16 | AAGAAACACGUGGAGUUAUUCGGGUAGGAUAUCUACGACCUGAUCGACAUGAGGAUCACCCAUGUAGAGAAGGGCCCAUCUCCU | 6.65 nM | 8.87 nM |  | 
17 | UGGUACAUCGGAGGAUAUCAUGUAUAUACAUGAGGAUCACCCAUGUCGAUGGAGACAUCGGAGAUUGAGAAGGCCGAUGUACCU |  |  | 799 nM | 33.3 nM
18 | CCGGAAACGGGUAGCCUGACAUGAGGAUCACCCAUGUAAUACGAGGAUAUGGAUCCUAAUUGGAUCCAGAAGGUGUCAGGCUAC |  |  | 862 nM | 682 nM

Row | Sequence | apparent Kd [1] | apparent Kd [2] | apparent Kd [3] | apparent Kd [4]
19 | GGAUAGGACAGAGGAUAUACGUGCUAGAGAUACUAGCAAAAUUUCCUUACAUGAGGAUCACCCAUGUAGAAGGCUGUCCUAUCG | 5.79 nM | 12.7 nM |  | 
20 | UUGGUUACAUGAGGAUCACCCAUGUCUCAGGCCCUAUUUAGCAGAAGGCCAGCUGGGCUACGGAUGGAGGAUAUGCUUAUGGCC |  |  | 131 nM | 29.6 nM
21 | UUAUUAGCAGGAUAUAUCCAGGAUUACAUGAGGAUCACCCAUGUGACCGCUUGAAAUUCUAUAGAAGGGCUUUAUU | 33.2 nM | 36.4 nM |  | 
22 | CACAUGAGGAUCACCCAUGUACUUAAUAUAAAUGUCAGAACCAGAAGGACCAGUUGAUUUGACCGGUAGGAUAUGGGCGGACCG |  |  | 18.1 nM | 6.89 nM
23 | ACAUGAGGAUCACCCAUGUGACAAGAAUGGCUGAUACAGAGACAGGAUAUAGGUGCAUAUCUAACCUAGAAGGGUCAUGACUGG | 35.2 nM | 31.9 nM |  | 
24 | AAUUAAUUAAUACAUGAGGAUCACCCAUGUAAUUAUUAGAUCUAGGAUAUCAGCUCGAAUAGAGCUGAGAAGGAGAUCACAUGU |  |  | 19.4 nM | 15 nM
25 | UGAUCGAGAGAUCUUAGAUUCUGGUAGGAUAUACAUUAUGAAAAUUUUACAUGAGGAUCACCCAUGUAGAAGGACUAGAGUCUA | 5.44 nM | 6.33 nM |  | 
26 | CGCUAUUAUGUAGGAUAUACAUUUUUUAUGUAUGUAGAAGGACAUGAGGAUCACCCAUGUAAAUAAAUUUUAAUUAUCAUAGCG | 21.9 nM | 18.3 nM |  | 
27 | UACGUUAUACGCAACAUGAGGAUCACCCAUGUUAGCCGAUCACAGGAUAUGUUGGAGCCGGUCGGACAGAAGGGUGAGUUUGCU |  |  | 47.9 nM | 43.3 nM
28 | UGUUGUUCAGGAUAUGAUGUAUAAUACAUGAGGAUCACCCAUGUAGGUCCUGAUUUGGCGUCAGAAGGGAAUGUUG | 27.7 nM | 31 nM |  | 
29 | UCUGUAGGAAUACAGACGAAGUGGCCAGAAGGUGAAUGCCACAUGAGGAUCACCCAUGUUUCGAUCAAGGAUAUGGUUUCUCAC |  |  | 312 nM | 79.8 nM
30 | AUGCGUGGCUAGGAUAUCGAGGAAUCUAGCCAGCGAGAAGGAGCCACAUGAGGAUCACCCAUGUGGUGAACCUC | 22.8 nM | 17.6 nM |  | 
31 | AGAUCCUGAGUCAGGAUAUAGAGGCGGUAGCCUGGCUAGAAGGGACAUGAGGAUCACCCAUGUGGGUUCGAGCC | 17.7 nM | 31.3 nM |  | 
32 | GCAGGAUAAGUGAGGAUAUACCUCUGGAUACAGAGGUAGAAGGCACAUGAGGAUCACCCAUGUUACUCACCUGC | 11.9 nM | 33.8 nM |  | 
33 | GCGAGCGUACUUGCAACAUGAGGAUCACCCAUGUUAACUGGACAGGAUAUGGUACCGUUUCGGUACCAGAAGGGUUCACUCAUG |  |  | 137 nM | 250 nM
34 | GCGGAUCUAGGAUAUACAUGAGGAUCACCCAUGUAAACUCUCUUGGAUGACUACUAUUGUAGAAGGAGAUAAGC | 25.4 nM | 41 nM |  | 
35 | UGACGGAGCUGAGGAUAUUACAUGAGGAUCACCCAUGUAAGUCUCCAGGAAACUGGAGACAAAUGUAAGAAGGCAGCUCCGUCA | 18.7 nM | 27.9 nM |  | 
36 | AUAUGAUAGAUAGGAUAUACAGUUGAAUAAUAAGUAGAAGGAUCAAAUGGGAAUUAUACAUGAGGAUCACCCAUGUUUUUGGAU |  |  | 44.1 nM | 35.8 nM

— the EternaBench riboswitch data
